One block for each molecule: values may come before it. Activity calls are given as the source filed them. The calls are words filed in the database; no cut-off is given here.
Assays:
Kallikrein-7 [1] = target: T1, Kallikrein-7 (Homo sapiens, UniProt P49862); experiment: Inhibition of human KLK7 using Suc-Leu-Leu-Val-Tyr-AMC as substrate at 50 uM after 15 mins by fluorescence assay relative to control
Target sequence in this assay (P49862 30-253 limits assumed): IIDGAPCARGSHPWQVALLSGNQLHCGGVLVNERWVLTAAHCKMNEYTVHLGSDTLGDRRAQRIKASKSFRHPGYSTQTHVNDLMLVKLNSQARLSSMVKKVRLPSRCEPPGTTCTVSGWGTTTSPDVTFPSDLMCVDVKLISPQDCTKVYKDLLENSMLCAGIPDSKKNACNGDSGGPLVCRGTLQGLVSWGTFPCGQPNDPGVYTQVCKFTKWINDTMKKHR

[2] = target: Kallikrein-5 (Homo sapiens) (UniProt Q9Y337); experiment: Inhibition of human KLK5 using Boc-Val-Pro-Arg-AMC as substrate at 50 uM after 15 mins by fluorescence assay
Method in brief: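 KLK5 at 0.6 nM, final, with 100 µM Boc-VPR-AMC in pH 8.0 buffer of 50 mM Tris-HCl, 0.01% Tween 20, 150 mM NaCl, 2% DMSO. Compound at 50 µM preincubated 15 min with enzyme. Fluorescence then read 15 min at 37 °C, ex 360 / em 460 nm. Inhibition taken from initial rates versus untreated control.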

Kallikrein-7 [3] = target: T1, Kallikrein-7; experiment: Inhibition of human KLK7 using Suc-Leu-Leu-Val-Tyr-AMC as substrate after 15 mins by fluorescence assay
Method in brief: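 Recombinant KLK7 at 7.6 nM, final, with 40 µM Suc-LLVY-AMC in pH 8.0 buffer of 50 mM Tris-HCl, 0.01% Tween 20, 1 M NaCl, 2% DMSO. Enzyme preincubated 15 min with compound, then hydrolysis followed for 15 min at 37 °C, ex 360 / em 460 nm. Run in triplicate. Initial rates taken relative to untreated enzyme; IC50 fitted to hyperbolic or Hill equation.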
Target sequence in this assay (P49862 whole entry): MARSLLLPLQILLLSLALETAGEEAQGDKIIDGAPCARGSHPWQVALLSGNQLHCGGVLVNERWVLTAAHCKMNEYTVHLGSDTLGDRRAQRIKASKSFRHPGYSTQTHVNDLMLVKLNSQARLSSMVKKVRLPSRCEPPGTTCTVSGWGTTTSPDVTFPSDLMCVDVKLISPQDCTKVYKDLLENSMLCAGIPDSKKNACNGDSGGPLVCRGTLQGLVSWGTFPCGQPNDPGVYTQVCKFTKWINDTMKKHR

Kallikrein-7 [4] = target: T1, Kallikrein-7; experiment: Competitive inhibition of human KLK7 using Suc-Leu-Leu-Val-Tyr-AMC as substrate by Lineweaver-Burk plot analysis
Target sequence in this assay (P49862 whole entry): as above

[5] = target: T2, Kallikrein-14 (Homo sapiens) (UniProt Q9P0G3); experiment: Inhibition of human KLK14 using Boc-Val-Pro-Arg-AMC as substrate at 50 uM after 15 mins by fluorescence assay
T2 sequence (whole entry): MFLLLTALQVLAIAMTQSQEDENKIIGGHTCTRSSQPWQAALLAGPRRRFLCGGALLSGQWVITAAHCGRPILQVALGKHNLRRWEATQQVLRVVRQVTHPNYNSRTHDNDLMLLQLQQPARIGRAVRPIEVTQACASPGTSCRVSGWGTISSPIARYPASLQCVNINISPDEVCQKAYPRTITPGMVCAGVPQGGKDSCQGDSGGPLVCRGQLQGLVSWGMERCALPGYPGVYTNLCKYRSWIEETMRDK
Method in brief: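 KLK14 at 0.2 nM, final, with 10 µM Boc-VPR-AMC in pH 8.0 buffer of 50 mM Tris-HCl, 0.01% Tween 20, 1 M NaCl, 2% DMSO. Compound at 50 µM preincubated 15 min with enzyme. Fluorescence then read 15 min at 37 °C, ex 360 / em 460 nm. Percent inhibition taken from initial rates relative to control.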

Kallikrein-7 [6] = target: T1, Kallikrein-7; experiment: Reversible inhibition of human KLK7 using Suc-Leu-Leu-Val-Tyr-AMC as substrate preincubated for 15 to 60 mins followed by 40 fold dilution by fluorescence assay
Method in brief: (§1)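 KLK7 preincubated with inhibitor, 50 µM where stated, for 15 and 60 min at pH 8.0 and 37 °C. Mixture then diluted 40-fold into buffer holding Suc-LLVY-AMC under the routine KLK7 conditions. Residual activity read fluorimetrically, ex 360 / em 460 nm, and compared with the uninhibited enzyme.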
Target sequence in this assay (P49862 30-253 limits assumed): as the sequence (P49862 30-253 limits assumed) above

[7] = target: T3, Kallikrein-8 (Homo sapiens) (UniProt O60259); experiment: Inhibition of human KLK8 using Boc-Val-Pro-Arg-AMC as substrate at 50 uM after 15 mins by fluorescence assay
T3 sequence (whole entry): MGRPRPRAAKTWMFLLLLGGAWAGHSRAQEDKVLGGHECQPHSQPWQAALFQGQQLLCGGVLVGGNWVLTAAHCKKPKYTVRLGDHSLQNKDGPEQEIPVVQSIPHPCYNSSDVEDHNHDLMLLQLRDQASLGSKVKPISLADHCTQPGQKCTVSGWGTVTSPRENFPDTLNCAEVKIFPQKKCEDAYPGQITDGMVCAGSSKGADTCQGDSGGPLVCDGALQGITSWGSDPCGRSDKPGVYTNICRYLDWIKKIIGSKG
Method in brief: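 KLK8 at 1 nM, final, with 100 µM Boc-VPR-AMC in pH 8.0 Tris-HCl buffer containing 0.01% Tween 20 and 2% DMSO. Compound at 50 µM preincubated with enzyme 15 min. Substrate hydrolysis then monitored 15 min at 37 °C, ex 360 / em 460 nm. Initial rates compared with the untreated enzyme.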

SW-620 = experiment: Cytotoxicity against human SW620 cells assessed as cell death after 48 to 72 hrs by XTT assay; assay type: functional, cell-based
Method in brief: (§2)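 Cells seeded at 5000 per well in DMEM with 10% FBS, penicillin and streptomycin (100 µg/mL each), 37°C, 5% CO2. Compound in DMSO added 20 h after seeding, 1% DMSO final, DMSO-only controls. At least three wells per condition. Viability relative to DMSO; EC50 = concentration giving 50% cell death.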

HeLa = experiment: Cytotoxicity against human HeLa cells assessed as cell death after 48 to 72 hrs by XTT assay; assay type: functional, cell-based
Method in brief: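 Cells seeded at 5000/well in DMEM with 10% FBS, penicillin and streptomycin, 37 °C, 5% CO2. Compounds in DMSO added 20 h later, final DMSO 1%; screened at 100 µM, then over a concentration range, at least three wells per condition. Absorbance read at 485 nm after 3 h, viability given relative to DMSO controls, EC50 taken as 50% cell death.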

[8] = Cytotoxicity against human PC3 cells assessed as cell death after 48 to 72 hrs by XTT assay; assay type: functional, cell-based, PC-3; method in brief: as §2
Kallikrein-7 [9] = target: T1, Kallikrein-7; experiment: Reversible inhibition of human KLK7 using Suc-Leu-Leu-Val-Tyr-AMC as substrate at 50 uM preincubated for 15 mins followed by 40 fold dilution by fluorescence assay; method in brief: as §1
Target sequence in this assay (P49862 30-253 limits assumed): as the sequence (P49862 30-253 limits assumed) above

[10] = Homo sapiens, HeLa, read-out: EC50

Sequence of Kallikrein-5 (Homo sapiens) (Q9Y337 whole entry): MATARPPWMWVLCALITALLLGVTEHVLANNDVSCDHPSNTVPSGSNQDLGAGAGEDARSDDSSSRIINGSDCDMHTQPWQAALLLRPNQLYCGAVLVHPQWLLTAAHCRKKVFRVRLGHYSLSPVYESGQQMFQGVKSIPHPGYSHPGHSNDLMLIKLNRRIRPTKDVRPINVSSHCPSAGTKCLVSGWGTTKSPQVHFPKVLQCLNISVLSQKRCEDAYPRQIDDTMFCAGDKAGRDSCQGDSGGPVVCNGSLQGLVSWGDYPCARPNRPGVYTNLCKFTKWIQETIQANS

SMILES: COc1ccccc1C1=Nc2nc3ccccn3c2C(=O)[C@H](Cc2ccccc2)N1
inhibition (Kallikrein-7 [1]): < 30%

SMILES: COc1cccc(C2=Nc3nc4ccccn4c3C(=O)[C@H](Cc3ccccc3)N2)c1
inhibition (Kallikrein-7 [1]): < 30%

SMILES: O=C1c2c(nc3ccccn23)N=C(c2ccc([N+](=O)[O-])cc2)N[C@H]1Cc1ccccc1
inhibition (Kallikrein-7 [1]): < 30%

SMILES: O=C1c2c(nc3ccccn23)N=C(c2cccnc2)N[C@H]1Cc1ccccc1
inhibition (Kallikrein-7 [1]): < 30%

SMILES: COc1ccc(C(=O)N[C@@H](Cc2ccccc2)C(=O)c2c(N)nc3ccccn23)cc1OC
inhibition (Kallikrein-7 [1]): < 30%

SMILES: Nc1nc2ccccn2c1C(=O)[C@H](Cc1ccccc1)NC(=O)c1ccc[nH]1
inhibition (Kallikrein-7 [1]): < 30%

SMILES: COc1ccc(C2=Nc3nc4ccccn4c3C(=O)[C@H](C)N2)cc1OC
inhibition (Kallikrein-7 [1]): < 30%

SMILES: Cc1ccc(C2=Nc3nc4ccccn4c3C(=O)[C@H](Cc3ccccc3)N2)c(C)c1
EC50 (SW-620; Homo sapiens, SW-620, read-out: EC50): 67.8 µM
IC50 (Kallikrein-7 [3]): 83.9 µM
EC50 (HeLa; hela): Not Active
EC50 ([8]; pc-3): Not Active

SMILES: O=C1c2c(nc3ccccn23)N=C(c2ccccc2O)N[C@H]1Cc1ccccc1
inhibition (Kallikrein-7 [1]): < 30%

SMILES: COc1cc(C2=Nc3nc4ccccn4c3C(=O)[C@H](Cc3ccccc3)N2)cc(OC)c1OC
EC50 (SW-620; sw-620): Not Active
IC50 (Kallikrein-7 [3]): 55.7 µM
EC50 (HeLa; [10]): 53.8 µM
EC50 ([8]; pc-3): Not Active

SMILES: Nc1nc2ccccn2c1C(=O)[C@H](Cc1ccccc1)NC(=O)c1ccccc1
inhibition (Kallikrein-7 [1]): < 30%

SMILES: O=C1c2c(nc3ccccn23)N=C(c2cc(O)ccc2O)N[C@H]1Cc1ccccc1
inhibition (Kallikrein-7 [1]): < 30%

SMILES: COc1ccc(C2=Nc3nc4ccccn4c3C(=O)[C@H](CO)N2)cc1OC
inhibition (Kallikrein-7 [1]): < 30%

SMILES: O=C1c2c(nc3ccccn23)N=C(c2ccccc2)N[C@H]1Cc1ccccc1
inhibition (Kallikrein-7 [1]): < 30%

SMILES: Nc1nc2ccccn2c1C(=O)[C@H](Cc1ccccc1)NC(=O)c1ccccn1
inhibition (Kallikrein-7 [1]): < 30%

SMILES: Cc1ccccc1C1=Nc2nc3ccccn3c2C(=O)[C@H](COCc2ccccc2)N1
inhibition (Kallikrein-7 [1]): < 30%

SMILES: Nc1nc2ccccn2c1C(=O)[C@H](Cc1ccccc1)NC(=O)Cc1ccccc1
IC50 (Kallikrein-7 [3]): 149 µM

SMILES: Cc1ccc(C2=Nc3nc4ccccn4c3C(=O)[C@H](Cc3ccccc3)N2)cc1
IC50 (Kallikrein-7 [3]): 68 µM

SMILES: Cc1ccccc1C1=Nc2nc3ccccn3c2C(=O)[C@H](Cc2cccc3ccccc23)N1
inhibition (Kallikrein-7 [1]): < 30%

SMILES: COc1ccc(C2=Nc3nc4ccccn4c3C(=O)[C@H](Cc3ccccc3)N2)cc1OC
inhibition [2]: inactive
EC50 (SW-620; sw-620): Not Active
IC50 (Kallikrein-7 [3]): 33.5 µM
Ki (Kallikrein-7 [4]): 27 µM
EC50 (HeLa; [10]): 24.3 µM
inhibition [5]: inactive
EC50 ([8]; Homo sapiens, PC-3, read-out: EC50): 64.8 µM
inhibition (Kallikrein-7 [9]): Active
inhibition [7]: inactive

SMILES: COc1ccc(OC)c(C2=Nc3nc4ccccn4c3C(=O)[C@H](Cc3ccccc3)N2)c1
EC50 (SW-620; sw-620): Not Active
IC50 (Kallikrein-7 [3]): 80.9 µM
EC50 (HeLa; [10]): 40 µM
EC50 ([8]; pc-3): Not Active

SMILES: CC(C)CC1=Nc2nc3ccccn3c2C(=O)[C@H](Cc2ccccc2)N1
inhibition (Kallikrein-7 [1]): < 30%

Second part, the molecule after the results:

inhibition (Kallikrein-7 [1]): < 30%
SMILES: COc1ccc(C2=Nc3nc4ccccn4c3C(O)[C@H](Cc3ccccc3)N2)cc1OC (some centres not stated)

inhibition (Kallikrein-7 [1]): > 30%
inhibition [2]: inactive
IC50 (Kallikrein-7 [3]): 57 µM
Ki (Kallikrein-7 [4]): 50.6 µM
inhibition [5]: inactive
inhibition (Kallikrein-7 [6]): Active
inhibition [7]: inactive
SMILES: Cc1ccccc1C1=Nc2nc3ccccn3c2C(=O)[C@H](Cc2ccccc2)N1

inhibition (Kallikrein-7 [1]): < 30%
SMILES: O=C1c2c(nc3ccccn23)N=C(c2ccc(Br)cc2)N[C@H]1Cc1ccccc1

inhibition (Kallikrein-7 [1]): < 30%
SMILES: Nc1nc2ccccn2c1C(=O)[C@H](Cc1ccccc1)NC(=O)c1ccncc1

IC50 (Kallikrein-7 [3]): 72 µM
SMILES: COc1ccc(C2=Nc3nc4ccccn4c3C(=O)[C@H](Cc3ccccc3)N2)cc1

inhibition (Kallikrein-7 [1]): < 30%
SMILES: COc1ccc(C2=Nc3nc4ccccn4c3C(=O)[C@H](Cc3ccccc3)N2C)cc1OC

IC50 (Kallikrein-7 [3]): 95.9 µM
SMILES: Cc1ccccc1C1=Nc2nc3ccccn3c2C(=O)[C@@H](Cc2ccccc2)N1

inhibition (Kallikrein-7 [1]): < 30%
SMILES: Cc1cccc(C2=Nc3nc4ccccn4c3C(=O)[C@H](Cc3ccccc3)N2)c1

inhibition (Kallikrein-7 [1]): < 30%
SMILES: Nc1nc2ccccn2c1C(=O)[C@H](Cc1ccccc1)NC(=O)/C=C/c1ccccc1

inhibition (Kallikrein-7 [1]): < 30%
SMILES: COc1ccc(C2=Nc3nc4ccccn4c3C(=O)[C@H](Cc3ccc(OCc4ccccc4)cc3)N2)cc1OC

inhibition (Kallikrein-7 [1]): < 30%
SMILES: COc1ccc(C2=Nc3nc4ccccn4c3C(=O)[C@H](Cc3ccc(O)cc3)N2)cc1OC

IC50 (Kallikrein-7 [3]): 135 µM
SMILES: Cc1ccccc1C(=O)N[C@@H](Cc1ccccc1)C(=O)c1c(N)nc2ccccn12

inhibition (Kallikrein-7 [1]): < 30%
SMILES: COc1ccc(C2=Nc3nc4ccccn4c3C(=O)[C@H](COCc3ccccc3)N2)cc1OC

IC50 (Kallikrein-7 [3]): 125 µM
SMILES: O=C1c2c(nc3ccccn23)N=C(c2cccc(O)c2)N[C@H]1Cc1ccccc1

inhibition (Kallikrein-7 [1]): < 30%
SMILES: O=C1Nc2nc3ccccn3c2C(=O)[C@H](Cc2ccccc2)N1

inhibition (Kallikrein-7 [1]): < 30%
SMILES: Cc1ccccc1C1=Nc2nc3ccccn3c2C(=O)[C@H](C)N1

inhibition (Kallikrein-7 [1]): < 30%
SMILES: Nc1nc2ccccn2c1C(=O)[C@H](Cc1ccccc1)NC(=O)CCc1ccccc1

— ChEMBL document CHEMBL3407351, “Pyrido-imidazodiazepinones as a new class of reversible inhibitors of human kallikrein 7” (Eur J Med Chem, 2015)
